Assay results: ChEMBL document CHEMBL5214909

How the values were obtained:
[1] = target: Replicase polyprotein 1ab (Severe acute respiratory syndrome coronavirus 2, UniProt P0DTD1); test: Inhibition of SARS-CoV-2 3CLpro using FAM-SAVLQ/SG-QXL520 as substrate measured after 1 hr by fluorescence based microplate reader analysis
Outline: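 The protease was full-length, codon-optimized SARS-CoV-2 3CLpro with an N-terminal His6 tag, expressed from pET-28a(+). It was preincubated with serial inhibitor dilutions or DMSO for 1 h at 37 °C in 20 mM HEPES pH 8, 200 mM NaCl, 0.4 mM EDTA, 60% glycerol and 6 mM DTT. Substrate was then added. Fluorescence (ex 480/em 520 nm) was read 1 h later, minus a no-protease background. IC50 came from a variable-slope fit, averaged over at least two determinations.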

Huh-7 = test: Cytotoxicity against human Huh-7 cells by CytoTox 96 nonradioactive cytotoxicity assay; type: functional
Outline: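 Confluent cells were exposed to compound at 1 to 100 μM for 72 h, and cytotoxicity was read with the CytoTox 96 nonradioactive kit. CC50 came from a variable-slope fit, averaged over at least two determinations.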

[2] = Inhibition of MERS-CoV 3CLpro; parameters: species or system Middle East respiratory syndrome-related coronavirus
SARS-CoV-2 = test: Antiviral activity against SARS-CoV-2 infected in African green monkey Vero E6 cells measured after 48 to 72 hrs; type: functional, organism-based; conditions: Severe acute respiratory syndrome coronavirus 2, Vero C1008

Row | Compound | IC50 [1] | CC50 (Huh-7) | IC50 [2] | EC50 (SARS-CoV-2)
1 | CC(C)C[C@H](NC(=O)OCCC12CC3CC(CC(C3)C1)C2)C(=O)N[C@H](C=O)C[C@H]1CCNC1=O | 270 nM | > 100000 nM |  | 
2 | CC(C)C[C@H](NC(=O)OCC1C[C@@H]2C=CC[C@H](C1)C2)C(=O)N[C@H](C=O)C[C@@H]1CCNC1=O (single isomer, unassigned) |  | > 100000 nM |  | 
3 | [2H]C([2H])(OC(=O)N[C@@H](CC(C)C)C(=O)N[C@H](C=O)C[C@H]1CCNC1=O)C12CC3CC(CC(O)(C3)C1)C2 | 740 nM | > 100000 nM |  | 
4 | [2H]C([2H])(OC(=O)N[C@@H](CC(C)C)C(=O)N[C@H](C=O)C[C@H]1CCNC1=O)C12CC3CC(CC(C3)C1)C2 | 290 nM | > 100000 nM |  | 
5 | [2H]C([2H])(OC(=O)N[C@@H](CC(C)C)C(=O)N[C@@H](C[C@H]1CCNC1=O)C(O)S(=O)(=O)[O-])C1CC2CCCC(C2)C1.[Na+] (stereo not given in full) | 290 nM | > 100000 nM |  | 
6 | CC(C)C[C@H](NC(=O)OC1CC2CCC(C1)N2C(=O)OCc1ccccc1)C(=O)N[C@@H](C[C@H]1CCNC1=O)C(O)S(=O)(=O)O (stereo not given in full) | 370 nM | > 100000 nM |  | 
7 | CC(C)C[C@H](NC(=O)OC1CC2CCC(C1)N2C(=O)OCc1ccccc1)C(=O)N[C@H](C=O)C[C@H]1CCNC1=O (stereo not given in full) | 390 nM | > 100000 nM |  | 
8 | [2H]C([2H])(OC(=O)N[C@@H](CC(C)C)C(=O)N[C@@H](C[C@H]1CCNC1=O)C(O)S(=O)(=O)[O-])C12CC3CC(CC(O)(C3)C1)C2.[Na+] (stereo not given in full) | 780 nM | > 100000 nM |  | 
9 | CC(C)C[C@H](NC(=O)OCC12CC3CC(CC(O)(C3)C1)C2)C(=O)N[C@@H](C[C@H]1CCNC1=O)C(O)S(=O)(=O)O (stereo not given in full) | 1030 nM | > 100000 nM |  | 
10 | CCCCCC12CCC(COC(=O)N[C@@H](CC(C)C)C(=O)N[C@@H](C[C@@H]3CCNC3=O)C(O)S(=O)(=O)O)(CC1)CC2 (single isomer, unassigned) |  | 21000 nM |  | 
11 | CC(C)C[C@H](NC(=O)OCCC12CC3CC(CC(C3)C1)C2)C(=O)N[C@@H](C[C@H]1CCNC1=O)C(O)S(=O)(=O)O (stereo not given in full) | 250 nM | > 100000 nM |  | 
12 | CC(C)C[C@H](NC(=O)OCC1CC2C=CC1C2)C(=O)N[C@@H](C[C@@H]1CCNC1=O)C(O)S(=O)(=O)O (single isomer, unassigned) |  | > 100000 nM |  | 
13 | [2H]C([2H])(OC(=O)N[C@@H](CC(C)C)C(=O)N[C@@H](C[C@H]1CCNC1=O)C(O)S(=O)(=O)[O-])C12CC3CC(CC(C3)C1)C2.[Na+] (stereo not given in full) | 270 nM | > 100000 nM |  | 
14 | CCCCCC12CCC(COC(=O)N[C@@H](CC(C)C)C(=O)N[C@H](C=O)C[C@@H]3CCNC3=O)(CC1)CC2 (single isomer, unassigned) |  | 21000 nM |  | 
15 | CC(C)C[C@H](NC(=O)OCC12CC3CC(CC(C3)C1)C2)C(=O)N[C@H](C=O)C[C@H]1CCNC1=O | 180 nM | > 100000 nM | 55 nM | 
16 | CC(C)C[C@H](NC(=O)OCC1C[C@@H]2C=CC[C@H](C1)C2)C(=O)N[C@@H](C[C@@H]1CCNC1=O)C(O)S(=O)(=O)O (single isomer, unassigned) |  | > 100000 nM |  | 
17 | CC(C)C[C@H](NC(=O)OCC1CC2CCC1C2)C(=O)N[C@@H](C[C@@H]1CCNC1=O)C(O)S(=O)(=O)O (single isomer, unassigned) |  | > 100000 nM | 58 nM | 
18 | CC(C)C[C@H](NC(=O)OCC1CC2CCCC(C2)C1)C(=O)N[C@H](C=O)C[C@H]1CCNC1=O (stereo not given in full) | 180 nM | > 100000 nM | 52 nM | 35 nM
19 | CC(C)C[C@H](NC(=O)OCC12CC3CC(CC(O)(C3)C1)C2)C(=O)N[C@H](C=O)C[C@H]1CCNC1=O | 820 nM | > 100000 nM |  | 
20 | [2H]C([2H])(OC(=O)N[C@@H](CC(C)C)C(=O)N[C@H](C=O)CC1CCNC1=O)C1CC2C=CCC(C2)C1 (single isomer, unassigned) |  | > 100000 nM |  | 
21 | CC(C)C[C@H](NC(=O)OC1CC2CCC(C1)N2C(=O)OC(C)(C)C)C(=O)N[C@H](C=O)C[C@H]1CCNC1=O (stereo not given in full) | 1900 nM | > 100000 nM |  | 
22 | [2H]C([2H])(OC(=O)N[C@@H](CC(C)C)C(=O)N[C@H](C=O)CC1CCNC1=O)C12CCC(CCCCC)(CC1)CC2 (single isomer, unassigned) |  | 20000 nM |  | 
23 | [2H]C([2H])(OC(=O)N[C@@H](CC(C)C)C(=O)N[C@@H](CC1CCNC1=O)C(O)S(=O)(=O)O)C1CC2C=CCC(C2)C1 (single isomer, unassigned) |  | > 100000 nM |  | 
24 | CC(C)C[C@H](NC(=O)OC1CC2CCC(C1)N2C(=O)OC(C)(C)C)C(=O)N[C@@H](C[C@H]1CCNC1=O)C(O)S(=O)(=O)O (stereo not given in full) | 1710 nM | > 100000 nM |  | 
25 | CC(C)C[C@H](NC(=O)OCC12CC3CC(CC(C3)C1)C2)C(=O)N[C@@H](C[C@H]1CCNC1=O)C(O)S(=O)(=O)O (stereo not given in full) | 150 nM | > 100000 nM | 53 nM | 
26 | [2H]C([2H])(OC(=O)N[C@@H](CC(C)C)C(=O)N[C@H](C=O)C[C@H]1CCNC1=O)C1CC2CCCC(C2)C1 (stereo not given in full) | 290 nM | > 100000 nM |  | 
27 | CC(C)C[C@H](NC(=O)OCC1CC2CCC1C2)C(=O)N[C@H](C=O)C[C@@H]1CCNC1=O (single isomer, unassigned) |  | > 100000 nM | 63 nM | 
28 | CC(C)C[C@H](NC(=O)OCC1CC2C=CC1C2)C(=O)N[C@H](C=O)C[C@@H]1CCNC1=O (single isomer, unassigned) |  | > 100000 nM |  | 
29 | [2H]C([2H])(OC(=O)N[C@@H](CC(C)C)C(=O)N[C@@H](CC1CCNC1=O)C(O)S(=O)(=O)O)C12CCC(CCCCC)(CC1)CC2 (single isomer, unassigned) |  | 23000 nM |  | 
30 | CC(C)C[C@H](NC(=O)OCC1C[C@H]2CCC[C@@H](C1)C2)C(=O)N[C@@H](C[C@@H]1CCNC1=O)C(O)S(=O)(=O)O (single isomer, unassigned) |  | > 100000 nM | 49 nM | 32 nM
